Values without a mark were called inactive. Activity calls are given as the source filed them. Cut-off read from the data, not from the text of the source, unless noted: active = inhibition above about 30%; inactive = the rest.

By inhibition is commonly meant the drop in the measured response relative to a control, in per cent.

The nature of one assay: growth suppression of yeast trafficking mutant, preliminary HTS, modulators of trafficking downstream of Golgi apparatus project, 1536-format plate, OD 615 nm (AID 637). To be noted: yeast transport mutant growth, absorbance 615 nm, 18 h; active compounds read high.
On to `CN(C)c1ccc(NC(=O)Cn2cc3c(n2)CCCC3)cc1`, for which the inhibition is -5%.

Take `CCOC(=O)c1cc(NC(=O)SCC(=O)O)c(C)nc1C`: the inhibition was -1.64%.

Consider `Cc1nc2ccccc2c2oc(C(=O)NCC3COc4ccccc4O3)cc12` (configuration not stated), for which the inhibition is 6.33%.

Consider `O=C(CS(=O)(=O)c1cn(Cc2ccc(F)cc2)c2ccccc12)N1CCCCC1`, for which the inhibition was -5.17%.

As for `Cc1ccc(C2c3c(oc4ccccc4c3=O)C(=O)N2c2nnc(C(C)C)s2)o1` (configuration not stated), the inhibition was 3.17%.

With `Cc1cc(C)c2c(=O)n(CC(=O)NCCCN3CCN(c4ccccc4F)CC3)sc2n1`, the inhibition is 10%.

As to `COc1ccccc1S(=O)(=O)Cc1ccc(C(=O)NCCN2CCCCCC2)o1`, the inhibition is -1.33%.

In the case of `COc1ccc(C2C(C(=O)Nc3cccnc3)=C(C)Nc3nc(-c4cccs4)nn32)cc1OC` (configuration not stated), the inhibition is -6.17%.

As to `Cc1cc(=O)oc2cc(OCC#N)ccc12`, the inhibition was 1.33%.

As to `CC1=C(C(N)=O)C(c2ccccn2)n2nc(SCc3ccccc3)nc2N1` (configuration not stated), the inhibition was -5.64%.

Take `OC1(c2cccc(C(F)(F)F)c2)CCN(c2ccc(-c3ccccc3)nn2)CC1`: the inhibition is 0.98%.

`CCOC(=O)CSC1=C(C#N)C(c2ccc(C)o2)CC(=O)N1` (configuration not stated): the inhibition is -0.66%.

Regarding `O=C(Nc1nc2c(s1)CCCC2)C1COc2ccccc2O1` (configuration not stated), the inhibition was -5.25%.

As for `Cc1ccccc1Cn1nc(C)c(NC(=O)c2noc3c2CCc2ccccc2-3)c1C`, the inhibition was -2.17%.

For `O=C(C1CC1)N1CCc2cc(Br)cc(S(=O)(=O)N3CCOCC3)c21`, the inhibition was 1.11%.

For `C/C=C/COC(=O)c1[nH]c2c(c1C)C(=O)CC(c1ccco1)C2` (configuration not stated), the inhibition was -3.28%.

`Cc1ccc2nc(NC(=O)Cn3cc4c(n3)CCCCC4)sc2c1`: the inhibition was -4.67%.

As for `Cn1c(=O)oc2cc(S(=O)(=O)N3CCN(c4ccccn4)CC3)ccc21`, the inhibition was -3.67%.

Take `Cc1cccc(N(CC(=O)N2CCCC2)S(=O)(=O)c2ccccc2)c1C`: the inhibition was 1.82%.

In the case of `CC(Sc1n[nH]c(=O)[nH]c1=O)C(=O)OCc1ccccc1` (configuration not stated), the inhibition is -0.18%.

Turning to `O=C(Nc1ccncc1)c1cc2ccccc2o1`, the inhibition is -0.36%.

Take `CCOc1ccccc1NC(=O)C1CCCN(S(=O)(=O)c2cccc3cccnc23)C1` (configuration not stated): the inhibition is 1.67%.

Consider `O=C(Nc1nc(-c2ccncc2)cs1)C1COc2ccccc2O1` (configuration not stated), for which the inhibition was -8%.

As to `CC(C)C(CO)NC(=O)CC(=O)NC(CO)C(C)C` (configuration not stated), the inhibition was -0.91%.

On to `C(=N\n1cnnc1)/c1cccc(OCCOc2ccccc2)c1`, for which the inhibition was 2%.

As to `C/C=C/COC(=O)c1[nH]c2c(c1C)C(=O)CC(c1ccc(N(C)C)cc1)C2` (configuration not stated), the inhibition is 49.8% (active).

With `Cc1ccc(C)c(N2CCN(CCCNC(=O)Cn3cc4c(n3)CCC(C)C4)CC2)c1` (configuration not stated), the inhibition was -2.83%.

For the molecule `CCOC(=O)c1ccc(N=c2sc(C(=O)OC)cc(=O)n2Cc2ccco2)cc1`, the inhibition is -1.33%.

In the case of `Cc1ccccc1-c1nc(CN2CCC(C(=O)NC3CCN(Cc4ccccc4)CC3)CC2)c(C)o1`, the inhibition is 3%.

Consider `CC(=O)n1cc(-c2ccncc2)c2ccccc21`, for which the inhibition is -3%.

Turning to `C/C=C/CSc1nc2c(c(=O)[nH]c(=O)n2C)n1Cc1ccc(C)cc1`, the inhibition is -0.49%.

With `O=C(NCCN1C(=O)C2C3C=CC(C3)C2C1=O)Nc1ccccn1` (configuration not stated), the inhibition was -2.33%.

As for `CC1CCCCN1S(=O)(=O)c1ccc(NC(=O)c2cccs2)cc1` (configuration not stated), the inhibition is -13.2%.

For the molecule `CCOc1ccc(N(CC(=O)Nc2cccc(OC)c2)S(=O)(=O)c2c(C)noc2C)cc1`, the inhibition is -7.38%.

In the case of `CCOC(=O)N1CCN(C(=O)CN(C2CCCCC2)S(=O)(=O)c2ccc(F)cc2)CC1`, the inhibition was -4.36%.

In the case of `COc1cccc(-c2nc(CS(=O)(=O)CC(=O)Nc3cc(C)ccc3C)c(C)o2)c1`, the inhibition is -4.1%.

As for `Cc1cc(=O)oc2c1ccc1oc(/C(=N/O)c3ccccc3)c(C)c12`, the inhibition was 17.2%.

Regarding `Cc1cc(/C=N/n2cnnc2)c(C)n1-c1cccc(Cl)c1`, the inhibition was 3.83%.

Consider `Cc1cc(C)c2c(=O)n(CC(=O)NCCCN3CCOCC3)sc2n1`, for which the inhibition was -2.67%.

A short description of a further assay: OD615 S. cerevisiae growth inhibition, permissive medium, pilot counter-assay, permissive growth control for S. cerevisiae lifespan shortening project (AID 705;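 active = growth inhibition above 25% in both replicates, a cutoff set 3 SD above the mean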). The settings on record: OD615, 24 h, at 10 µM, active compounds read high. The procedure, abridged:
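System: engineered DeaD yeast; Medium: permissive raffinose/galactose medium; Compound dosing: 10 µM single dose, 0.25% DMSO; Incubation: 4 h cell pre-growth, 24 h exposure at 30 °C; Technique: OD at 615 nm; Evaluation: growth inhibition from lowered OD615 after 24 h.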
As for `CN(C)c1ccc(NC(=O)Cn2cc3c(n2)CCCC3)cc1`, the growth inhibition is 11.9%.

With `CCOC(=O)c1cc(NC(=O)SCC(=O)O)c(C)nc1C`, the growth inhibition is 0.31%.

Regarding `Cc1nc2ccccc2c2oc(C(=O)NCC3COc4ccccc4O3)cc12` (configuration not stated), the growth inhibition is -0.145%.

As to `O=C(CS(=O)(=O)c1cn(Cc2ccc(F)cc2)c2ccccc12)N1CCCCC1`, the growth inhibition is -24.1%.

For `Cc1ccc(C2c3c(oc4ccccc4c3=O)C(=O)N2c2nnc(C(C)C)s2)o1` (configuration not stated), the growth inhibition is -13.3%.

As for `Cc1cc(C)c2c(=O)n(CC(=O)NCCCN3CCN(c4ccccc4F)CC3)sc2n1`, the growth inhibition was 16.2%.

With `COc1ccccc1S(=O)(=O)Cc1ccc(C(=O)NCCN2CCCCCC2)o1`, the growth inhibition was 2.4%.

In the case of `COc1ccc(C2C(C(=O)Nc3cccnc3)=C(C)Nc3nc(-c4cccs4)nn32)cc1OC` (configuration not stated), the growth inhibition is -9.82%.

For `Cc1cc(=O)oc2cc(OCC#N)ccc12`, the growth inhibition was -4.47%.

As for `CC1=C(C(N)=O)C(c2ccccn2)n2nc(SCc3ccccc3)nc2N1` (configuration not stated), the growth inhibition was -2.97%.

`OC1(c2cccc(C(F)(F)F)c2)CCN(c2ccc(-c3ccccc3)nn2)CC1`: the growth inhibition was -3.31%.

Regarding `CCOC(=O)CSC1=C(C#N)C(c2ccc(C)o2)CC(=O)N1` (configuration not stated), the growth inhibition is -8.58%.

As to `O=C(Nc1nc2c(s1)CCCC2)C1COc2ccccc2O1` (configuration not stated), the growth inhibition is -5.28%.

Consider `Cc1ccccc1Cn1nc(C)c(NC(=O)c2noc3c2CCc2ccccc2-3)c1C`, for which the growth inhibition is -6.68%.

As for `O=C(C1CC1)N1CCc2cc(Br)cc(S(=O)(=O)N3CCOCC3)c21`, the growth inhibition was -11.8%.

Regarding `C/C=C/COC(=O)c1[nH]c2c(c1C)C(=O)CC(c1ccco1)C2` (configuration not stated), the growth inhibition is -4.97%.

For the molecule `Cc1ccc2nc(NC(=O)Cn3cc4c(n3)CCCCC4)sc2c1`, the growth inhibition was -4.68%.

With `Cn1c(=O)oc2cc(S(=O)(=O)N3CCN(c4ccccn4)CC3)ccc21`, the growth inhibition was -8.03%.

As for `Cc1cccc(N(CC(=O)N2CCCC2)S(=O)(=O)c2ccccc2)c1C`, the growth inhibition was -1.1%.

`CC(Sc1n[nH]c(=O)[nH]c1=O)C(=O)OCc1ccccc1` (configuration not stated): the growth inhibition was -21.9%.

For the molecule `O=C(Nc1ccncc1)c1cc2ccccc2o1`, the growth inhibition is -10.7%.

In the case of `CCOc1ccccc1NC(=O)C1CCCN(S(=O)(=O)c2cccc3cccnc23)C1` (configuration not stated), the growth inhibition was -4.4%.

Consider `CC(C)C(CO)NC(=O)CC(=O)NC(CO)C(C)C` (configuration not stated), for which the growth inhibition is -4.75%.

On to `C(=N\n1cnnc1)/c1cccc(OCCOc2ccccc2)c1`, for which the growth inhibition was -7.18%.

Consider `C/C=C/COC(=O)c1[nH]c2c(c1C)C(=O)CC(c1ccc(N(C)C)cc1)C2` (configuration not stated), for which the growth inhibition is -10.2%.

In the case of `Cc1ccc(C)c(N2CCN(CCCNC(=O)Cn3cc4c(n3)CCC(C)C4)CC2)c1` (configuration not stated), the growth inhibition is 6.12%.

Turning to `CCOC(=O)c1ccc(N=c2sc(C(=O)OC)cc(=O)n2Cc2ccco2)cc1`, the growth inhibition was -11.7%.

Regarding `Cc1ccccc1-c1nc(CN2CCC(C(=O)NC3CCN(Cc4ccccc4)CC3)CC2)c(C)o1`, the growth inhibition was -8.2%.

On to `CC(=O)n1cc(-c2ccncc2)c2ccccc21`, for which the growth inhibition is -5.77%.

`C/C=C/CSc1nc2c(c(=O)[nH]c(=O)n2C)n1Cc1ccc(C)cc1`: the growth inhibition was 0.005%.

Consider `O=C(NCCN1C(=O)C2C3C=CC(C3)C2C1=O)Nc1ccccn1` (configuration not stated), for which the growth inhibition is 5%.

For `CC1CCCCN1S(=O)(=O)c1ccc(NC(=O)c2cccs2)cc1` (configuration not stated), the growth inhibition is -8.63%.

Consider `CCOc1ccc(N(CC(=O)Nc2cccc(OC)c2)S(=O)(=O)c2c(C)noc2C)cc1`, for which the growth inhibition is -11.5%.

Take `CCOC(=O)N1CCN(C(=O)CN(C2CCCCC2)S(=O)(=O)c2ccc(F)cc2)CC1`: the growth inhibition was -7.17%.

Consider `COc1cccc(-c2nc(CS(=O)(=O)CC(=O)Nc3cc(C)ccc3C)c(C)o2)c1`, for which the growth inhibition was -3.37%.

Regarding `Cc1cc(=O)oc2c1ccc1oc(/C(=N/O)c3ccccc3)c(C)c12`, the growth inhibition is -11%.

As for `Cc1cc(/C=N/n2cnnc2)c(C)n1-c1cccc(Cl)c1`, the growth inhibition was -2%.

With `Cc1cc(C)c2c(=O)n(CC(=O)NCCCN3CCOCC3)sc2n1`, the growth inhibition is 4.33%.

These data come from PubChem BioAssay.
